Bioassay records as filed in PubChem BioAssay.
PglD DTNB – blocks C. jejuni PglD acetyltransferase activity; purified PglD enzyme, DTNB colorimetric CoA detection; inhibition, % at 12.5 µM; hit rate 0.098% among 360,000; AID 602405; in the data active means inhibition above about 16%, passing the limit was not always enough
rRNA inh HTS – inhibits bacterial ribosomal RNA function over humanized ribosomes. GFP signal change (wild-type ribosome), % (concentration not given with the values). E. coli WT GFP vs humanized-ribosome RFP mutants, fluorescence, 24 h; hits give low values; DMSO median 0, no signal -100. hit rate 1.6% among 350,000;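 active means significant combined selectivity score with lowered wild-type GFP, culture density cut under 30%, mutant RFP and density less affected; inactive means any of these conditions unmet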
RAD54 inh – inhibitors of human RAD54 branch migration; inhibition, % at 10.4 µM; hit rate 0.14% among 360,000; Q92698; RAD54 Holliday junction branch migration, FAM/BHQ fluorescence; AID 602329;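 active means mean normalized replicate activity at least 40 and at least half of replicates scoring 40 or more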;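 further: 0% = median of neutral control wells and 100% = median of positive control wells; inhibitors cause a drop in the FAM fluorescence signal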
Cneo AK release – Cryptococcus neoformans lysis via adenylate kinase release. lysis activity, % at 15 µM. hit rate 0.2% among 360,000. C. neoformans lysis, adenylate kinase release luminescence, 4 h; normalised: neutral wells 0, clomiphene wells 100. AID 651654;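 active means mean lysis activity across replicates of at least 80%, whatever share of replicates individually reach that level; inactive means mean lysis activity below 80%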
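Assay system: C. neoformans cells. Amount: yeast cell density of 5 × 10^6 cells/mL. Technique: AK luminescence. Buffer or medium: YPD. Times: static 4 h at 37 °C with compound, 1 h detection. Dosing: single-point compound dose. Read-out: lysis from increased AK signal.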
RAD52 anneal inh – blocks human RAD52 DNA annealing. P43351. recombinant RAD52 DNA annealing, FRET fluorescence. inhibition, % at 18.7 µM. hit rate 0.46% among 360,000. AID 651710;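 active means every replicate showing at least 50% inhibition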
Target sequence (P43351 whole entry, looked up): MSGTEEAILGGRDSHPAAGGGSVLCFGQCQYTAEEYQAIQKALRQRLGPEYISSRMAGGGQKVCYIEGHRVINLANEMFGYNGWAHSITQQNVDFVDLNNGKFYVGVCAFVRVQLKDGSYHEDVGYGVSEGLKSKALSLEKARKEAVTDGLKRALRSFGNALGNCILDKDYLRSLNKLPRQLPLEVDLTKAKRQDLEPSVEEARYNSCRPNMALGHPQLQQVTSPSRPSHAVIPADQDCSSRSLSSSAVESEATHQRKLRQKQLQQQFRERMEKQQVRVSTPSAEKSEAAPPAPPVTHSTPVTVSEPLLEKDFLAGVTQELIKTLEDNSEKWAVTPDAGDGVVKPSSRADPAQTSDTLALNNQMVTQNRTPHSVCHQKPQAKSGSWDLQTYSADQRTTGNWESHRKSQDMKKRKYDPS
* hit, by the source's call; nt = no result given; ! = a repeat was not active. The list is not random: actives were taken first. Their share in the collection is about 1.9%.

SMILES | PglD DTNB | rRNA inh HTS | RAD54 inh | Cneo AK release | RAD52 anneal inh
COC(=O)[C@H]1[C@H](CO)[C@H]2Cn3c(ccc(-c4ccccc4OC)c3=O)[C@H]2N1CC1CCCCC1 | nt | 0 | nt | nt | 8
C[C@H](CO)N1C[C@H](C)[C@H](CN(C)CC2CCCCC2)Oc2c(NS(C)(=O)=O)cccc2C1=O | -3 | 7 | -5 | 91* | 3
COc1ccc(CN(C)C[C@H]2Oc3ccc(NC(=O)Nc4ccc5c(c4)OCO5)cc3C(=O)N([C@H](C)CO)C[C@@H]2C)cc1 | 4 | 4 | 15 | 6 | 2
O=C(Cc1cccc2ccccc12)Nc1ccccc1 | nt | 4 | nt | nt | -14
Cc1noc(C)c1NC(=O)Nc1ccc2c(c1)CC(=O)N([C@H](C)CO)C[C@H](C)[C@H](CN(C)S(=O)(=O)c1ccc(F)cc1)O2 | 1 | 1 | 11 | 0 | -11
CN(CCCC(=O)Nc1ccccc1F)S(=O)(=O)c1ccc(F)cc1 | -3 | -4 | -1 | 0 | -13
NC(=O)NCC#Cc1ccc2c(c1)[C@]1(C(=O)N2)[C@H](C(N)=O)[C@H]2C(=O)O[C@H](c3ccccc3)[C@H](c3ccccc3)N2[C@@H]1c1ccccc1OCCO | 2 | nt | 1 | 96* | -16
Fc1ccccc1Cn1cc(C(=S)N2CCOCC2)c2ccccc21 | -3 | -20 | nt | 12 | -7
O=C(c1ccc2c(c1)OCO2)N1CC2(C1)[C@@H](c1ccccc1)[C@@H](CO)N2C(=O)C1CCC1 | nt | -3 | nt | nt | -10
COc1ccc(CCNC(=O)Cc2ccc3c(c2)OCO3)cc1OC | 3 | nt | -8 | -2 | nt
O=c1[nH]cnc2c1c(-c1ccccc1)cn2-c1ccccc1 | -2 | -31* | 1 | -3 | -3
COc1ccccc1C1c2ccc3ccccc3c2Oc2ncn(CCCO)c(=N)c21 (stereo not given) | -2 | nt | -1 | 0 | nt
O=S(=O)(Cc1cc(NCc2ccccc2)nc(-c2ccncc2)n1)c1ccccc1 | nt | 11 | nt | nt | -16
C[C@H]1CN([C@@H](C)CO)C(=O)Cc2cc(NS(=O)(=O)c3ccc(Cl)cc3)ccc2O[C@@H]1CN(C)Cc1ccc(-c2ccccc2)cc1 | nt | 2 | nt | nt | nt
COc1cccc(/C=C/C=O)c1 | nt | nt | nt | -4 | 4
C[C@H](CO)N1C[C@H](C)[C@@H](CN(C)C(=O)Nc2ccc(N3CCN(C)CC3)cc2)OCc2cnnn2CCCC1=O | 3 | 34 | -13 | 5 | 55*!
C[C@H]1CN([C@@H](C)CO)C(=O)c2cc(NC(=O)Cc3cn(C)c4ccccc34)ccc2O[C@@H]1CN(C)CC1CC1 | nt | 1 | nt | nt | 16
CCS(=O)(=O)N1CC(=O)N2[C@H](C1)[C@@H](c1ccc(C#CCC(C)C)cc1)[C@@H]2CO | nt | 3 | nt | nt | -2
O=c1c(Cc2ccccc2)c(O)c2cccc3c4c(n1c23)CCCC4 | -4 | -19* | 2 | 1 | -23
CO[C@@H]1CN(C)C(=O)c2cc(NC(=O)NC(C)C)ccc2OC[C@@H](C)N(C(=O)C2CCC2)C[C@@H]1C | 2 | 0 | -14 | 50 | -8
C[C@H]1CN([C@@H](C)CO)C(=O)Cc2cc(NC(=O)C3CC3)ccc2O[C@@H]1CN(C)C(=O)Nc1cccc2ccccc12 | -1 | 4 | 0 | 111* | 3
O=C(NNS(=O)(=O)c1cccc(Cl)c1)c1cc(-c2ccc(F)cc2)nc2ccccc12 | -3 | -19* | 0 | 0 | -12
COc1ccc(NC(=O)COC(=O)C2CCN(C(=O)c3ccc(Cl)cc3)CC2)c([N+](=O)[O-])c1 | -3 | -7 | -4 | 2 | -23
COc1ccc(S(=O)(=O)N(C)C[C@@H]2Oc3c(NC(=O)Nc4ccccc4)cccc3C(=O)N([C@@H](C)CO)C[C@@H]2C)cc1 | nt | -4 | nt | nt | nt
COc1ccc(Cl)cc1NC(=O)CN(C)C(=O)c1sccc1-c1ccccc1 | -3 | -33* | 25 | -2 | -16
SMILES | PglD DTNB | rRNA inh HTS | RAD54 inh | Cneo AK release | RAD52 anneal inh
ON=C1c2cc(OCCN3CCCCC3)ccc2-c2ccc(OCCN3CCCCC3)cc21 | -6 | nt | 86* | -1 | nt
CC(=O)c1sc2nc(C)c3c(c2c1N)CCCC3 | 0 | -33* | 24 | -2 | 1
CN(C)CCCNC(=O)C[C@H]1CC[C@H]2[C@@H](COC[C@@H](O)CN2CC2CCCCC2)O1 | nt | -4 | nt | nt | 13
COC(=O)C1CCCCN1C(=O)c1cc(COc2cccc3cnccc23)on1 (stereo not given) | -2 | -31* | 12 | 1 | -3
COc1ccc2c3c([nH]c2c1)[C@@H](CO)N(C)CC31CN(S(=O)(=O)c2cccc(F)c2)C1 | nt | -3 | nt | nt | nt
Cc1cc2nc(/C=C/c3cccnc3)[nH]c2cc1C | 0 | -28* | -5 | -9 | -12
COc1ccc2c3c(n(C)c2c1)[C@H](CO)N(C(=O)Cc1ccccn1)CC31CN(C)C1 | nt | 6 | nt | nt | 8
CC(C)NC(=O)Nc1cccc2c1O[C@H](CN(C)C(=O)NC(C)C)[C@H](C)CN(C)C2=O | nt | 3 | nt | nt | nt
COc1ccccc1-c1ccc([C@H]2[C@H](C#N)N(C(=O)C3CC3)[C@H]2CO)cc1 | 4 | -1 | 2 | 81* | -9
CCOC(=O)NC(=S)Nc1ccc(C(C)(C)C)cc1 | -4 | -13 | -2 | 173* | -2
N[C@@H]1CC[C@H](CCn2cc(-c3ccccn3)nn2)O[C@H]1CO | -9 | 3 | -2 | -12 | 1
O=S(=O)(c1ccccc1F)N1C[C@@H]2N[C@H](C1)C2c1ccc(/C=C/c2ccccc2)cc1 (stereo not given in full) | nt | 1 | nt | nt | 74*!
[O-]/C(=C(\C(=S)Nc1ccc(SC(F)F)cc1)[n+]1cccc(CO)c1)c1ccc(Cl)s1 | nt | -31* | nt | nt | -4
COc1ccc(Cl)cc1NC(=O)CNCc1cccs1 | -4 | -32* | 12 | 3 | -13
CCOC(=O)C1(Cc2ccccc2Cl)CCN(Cc2csc(C(C)=O)c2)CC1 | -2 | -23* | 7 | -1 | -73
COc1ccc(S(=O)(=O)Nc2ccc3c(c2)C(=O)N([C@@H](C)CO)C[C@@H](C)[C@@H](CN(C)C(=O)CCC(F)(F)F)OCCCC[C@H](C)O3)cc1 | -2 | 0 | -1 | 1 | 0
COC(=O)c1c(C)[nH]c(C(=O)OCC(=O)c2ccc(C)s2)c1C | -3 | -20* | 7 | 1 | -21
O=C(C[C@@H]1C=C[C@H](NC(=O)C2CC2)[C@H](CO)O1)NCCCN1CCOCC1 | 1 | -4 | -8 | 2 | -3
C/C=C/c1ccc2c(c1)O[C@H](CN(C)C(=O)NC1CCCCC1)[C@@H](C)CN([C@@H](C)CO)S2(=O)=O | 1 | -2 | -2 | 7 | 2
Cc1noc(C)c1NC(=O)Nc1ccc2c(c1)CC(=O)N([C@H](C)CO)C[C@H](C)[C@@H](CN(C)Cc1ccc(Oc3ccccc3)cc1)O2 | -4 | -5 | -8 | 0 | nt
O=C(Nc1ccc(F)cc1)N1C[C@@H]2N[C@H](C1)C2c1ccc(-c2ccccc2F)cc1 (stereo not given in full) | nt | -58 | nt | nt | 55*!
CC(=O)c1ccc(NC(=O)Nc2ccc(Br)cc2C)cc1 | nt | -19* | nt | nt | 5
C=CCn1c(-c2sccc2C)n[nH]c1=S | nt | nt | nt | nt | 1
CCCNC(=O)N(C)C[C@@H]1Oc2cc(C#CC(C)(C)O)ccc2S(=O)(=O)N([C@H](C)CO)C[C@@H]1C | 6 | 3 | -9 | -7 | 4
